Assay results: ChEMBL document CHEMBL1130162, “Structure-activity relationships of cysteine-lacking pentapeptide derivatives that inhibit ras farnesyltransferase” (J Med Chem, 1997)

Assays:
[1] = target: T1, Protein farnesyltransferase (Rattus norvegicus, UniProt Q02293+Q04631); assay: Inhibition of rat brain farnesyltransferase in 50 mM HEPES buffer
Outline: (§1)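 40-fold purified rat brain FTase at pH 7.4 with 1.2 mM MgCl2, leupeptin, pepstatin and PMSF. Substrates: [1-3H]farnesyl pyrophosphate (0.12 μM final) and biotinyl-aminoheptanoyl-TKCVIM peptide (0.1 μM final). Compounds were serially diluted from DMSO and incubated 30 min at 37 °C. Stopped with streptavidin beads in acidic Mg acetate/BSA and scintillation counted.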

[2] = target: T1, Protein farnesyltransferase; assay: Inhibition of rat brain farnesyltransferase in 30 mM potassium phosphate buffer; outline: as §1
[3] = target: T1, Protein farnesyltransferase; assay: Inhibition of rat brain farnesyltransferase in 5 mM potassium phosphate and 50 mM HEPES buffer; outline: as §1
[4] = target: T1, Protein farnesyltransferase; assay: Inhibitory concentration against rat brain farnesyltransferase
Outline: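 Rat brain FTase (40-fold purified), pH 7.4, in 30 mM potassium phosphate, 5 mM phosphate plus 50 mM Hepes, or 50 mM Hepes. Buffer also held 7 mM DTT, 1.2 mM MgCl2 and protease inhibitors. Final substrates were 0.12 μM [1-3H]FPP and 0.1 μM biotinyl-aminoheptanoyl-TKCVIM, with inhibitor varied from DMSO stock. Reaction ran 30 min at 37 °C, was stopped with streptavidin beads, and was counted by scintillation proximity. Generally n = 2.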

[5] = target: Protein farnesyltransferase (Homo sapiens, UniProt P49354+P49356); assay: Inhibition of human farnesyltransferase; format: protein-complex assay
[6] = target: geranylgeranyltransferase type-I (Rattus norvegicus, UniProt P53610+Q04631); assay: Inhibition of rat brain Geranylgeranyl transferase type I; details: in the assay text read “rat” for “rat brain”
Outline: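 Rat GGTase-I expressed in Sf9 cells, assayed like the FTase test. Substrates were geranylgeranyl pyrophosphate and biotinyl-aminoheptanoyl-Thr-Lys-Cys-Val-Ile-Leu, with inhibitor varied from DMSO stock. Incubation at 37 °C. Streptavidin bead capture with radioactivity count as the read-out.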

IC50 [4] [nM]	IC50 [5] [nM]	IC50 [6] [nM]	Structure (SMILES)	IC50 [1] [nM]	IC50 [2] [nM]	IC50 [3] [nM]
			CCOP(=O)(Cc1ccc(CC(NC(=O)[C@@H](Cc2cnc[nH]2)NC(=O)OCc2ccccc2)C(=O)N[C@H](COCc2ccccc2)C(=O)N[C@H](Cc2c[nH]c3ccccc23)C(=O)N[C@@H](C)C(N)=O)cc1)OCC (some centres not stated)	75	25	49
			C[C@H](NC(=O)[C@@H](Cc1c[nH]c2ccccc12)NC(=O)[C@@H](COP(=O)(O)O)NC(=O)[C@@H](Cc1ccc(OCc2ccccc2)cc1)NC(=O)[C@@H](Cc1cnc[nH]1)NC(=O)OCc1ccccc1)C(N)=O	660	240	360
			C[C@H](NC(=O)[C@@H](Cc1c[nH]c2ccccc12)NC(=O)[C@@H](COCc1ccccc1)NC(=O)[C@@H](Cc1ccc(OP(=O)(O)O)cc1)NC(=O)[C@@H](Cc1c[nH]cn1)NC(=O)OCc1ccccc1)C(N)=O	6	13	9
			C[C@H](NC(=O)[C@@H](Cc1c[nH]c2ccccc12)NC(=O)[C@@H](COCc1ccccc1)NC(=O)C(Cc1ccc(CP(=O)(O)O)cc1)NC(=O)[C@@H](Cc1cnc[nH]1)NC(=O)OCc1ccccc1)C(N)=O (some centres not stated)	190	200	280
35			C[C@@H](NC(=O)[C@H](Cc1c[nH]c2ccccc12)NC(=O)[C@H](COCc1ccccc1)NC(=O)[C@H](Cc1ccc(O)cc1)NC(=O)[C@H](Cc1c[nH]cn1)NC(=O)OCc1ccccc1)C(N)=O (single isomer, unassigned)	510	35	102
20	10	1250	C[C@@H](NC(=O)[C@H](Cc1c[nH]c2ccccc12)NC(=O)[C@H](COCc1ccccc1)NC(=O)[C@H](Cc1ccc(OCc2ccccc2)cc1)NC(=O)[C@H](Cc1c[nH]cn1)NC(=O)OCc1ccccc1)C(N)=O (single isomer, unassigned)	1600	20	76
